The values below come from publication PMC2649372 (Biochemistry, 2008).

Common to all, as to experiment: Agonist-induced currents, voltage clamp electrophysiology in Xenopus oocytes
Assay type in all cases: cell-based

Assay [1] addresses T1, WT 5-HT3 receptor (mouse 5-HT3A subunit) (Mus musculus, UniProt P23979).
T1 sequence (P23979 24-483 isoform P23979-2 limits assumed): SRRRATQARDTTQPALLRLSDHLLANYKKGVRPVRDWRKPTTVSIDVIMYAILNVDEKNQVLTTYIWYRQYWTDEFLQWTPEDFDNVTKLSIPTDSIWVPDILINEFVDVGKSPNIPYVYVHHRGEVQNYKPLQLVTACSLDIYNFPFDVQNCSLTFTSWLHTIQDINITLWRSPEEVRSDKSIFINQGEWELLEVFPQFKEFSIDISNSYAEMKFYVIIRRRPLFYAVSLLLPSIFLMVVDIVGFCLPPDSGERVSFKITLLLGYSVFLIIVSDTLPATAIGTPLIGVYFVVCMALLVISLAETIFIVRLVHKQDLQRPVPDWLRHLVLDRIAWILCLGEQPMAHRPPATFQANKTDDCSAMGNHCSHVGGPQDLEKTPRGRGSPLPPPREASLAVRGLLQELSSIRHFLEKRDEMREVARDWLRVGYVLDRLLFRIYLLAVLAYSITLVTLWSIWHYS
The following applies: WT.

Assay [2] deals with T2, N128Q mutant 5-HT3 receptor (mouse 5-HT3A subunit) (Mus musculus, UniProt P23979, N128Q).
T2 sequence (P23979 24-483 isoform P23979-2 N128Q limits assumed): T1 sequence (P23979 24-483 isoform P23979-2 limits assumed) with N105Q
The following applies: N128Q.

In assay [3] the target is T3, E129H mutant 5-HT3 receptor (mouse 5-HT3A subunit) (Mus musculus, UniProt P23979, E129H).
T3 sequence (P23979 24-483 isoform P23979-2 E129H limits assumed): T1 sequence (P23979 24-483 isoform P23979-2 limits assumed) with E106H

The target in assay [4] is T4, E129N mutant 5-HT3 receptor (mouse 5-HT3A subunit) (Mus musculus, UniProt P23979, E129N).
T4 sequence (P23979 24-483 isoform P23979-2 E129N limits assumed): T1 sequence (P23979 24-483 isoform P23979-2 limits assumed) with E106N
The following applies: E129N.

Assay [5] deals with T5, E129-Nha mutant 5-HT3 receptor (mouse 5-HT3A subunit) (Mus musculus, UniProt Q6J1J7).
T5 sequence (Q6J1J7 24-483): T1 sequence (P23979 24-483 isoform P23979-2 limits assumed) with F436L
Put shortly: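 Mouse 5-HT3A receptor carrying Nha or Akp, introduced by nonsense suppression. Stage V-VI Xenopus oocytes were co-injected with 5 ng cRNA and 25 ng photodeprotected aminoacyl-tRNA. Controls received tRNA without an amino acid. At 24-72 h, agonist currents were recorded by two-electrode voltage clamp at -60 mV, 22-25 °C, in Ca-free ND96 (pH 7.5).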

The mark [6] stands for this setting: oocytes, holding potential −60 mV.

Where a chain is given by its changes, count along the chain named. Marks after values point to notes of the source that are not given here.

Regarding `NCCc1c[nH]c2ccc(O)cc12` [5-HT, 5-hydroxytryptamine], the “nH (Hill coefficient)” value in assay [1] is 2.54 ± 0.15; in assay [2] it was 2.11 ± 0.29; in assay [3], 1.07 ± 0.24 ^b; in assay [5], 1.18 ± 0.12 ^b. Besides, the “size of agonist response (current)” value in assay [4] was over 5 µA. This compound gave a concentration giving a half-maximal response (EC50) in assay [5] of 3500 nM. Moreover, the negative-log EC50 (pEC50) in assay [5] was determined as 5.45 ± 0.04.

Take `N=C(N)NC(=N)Nc1cccc(Cl)c1` [mCPBG, m-chlorophenylbiguanide]: the “nH (Hill coefficient)” value in assay [1] was 2.03 ± 0.23; in assay [2], 2.41 ± 0.16; in assay [3], 1.63 ± 0.20; in assay [4], 1.25 ± 0.19; in assay [5] it was 1.91 ± 0.60. The EC50 in assay [1] (setting [6]) amounted to 470 nM; in assay [2] it was 3000 nM; in assay [3], 370 nM; in assay [4] it was 620 nM; in assay [5] it was 560 nM. Besides, the pEC50 was 6.33 ± 0.02 in assay [1] (setting [6]); 5.52 ± 0.18 ^b in assay [2]; 6.43 ± 0.04 in assay [3]; 6.21 ± 0.05 in assay [4] (SR = small (<100 nA) responses); 6.25 ± 0.07 in assay [5]. In addition, in assay [4], the “size of agonist response (current)” value is recorded as over 5 µA.
